According to article PMC9647114 (Journal of Clinical and Translational Hepatology, 2022):
Bridges are numbered along the chain shown (N, C = ends). Where no end group is shown, it is not given here.

Experiments:
[1] = system: orthotopic HCC lesions; test: NIRF imaging with Cy5 probe, orthotopic HCC mice; assay type: in vivo; details: i.v., Supplementary Fig. 1
[2] = system: integrin a6; details: peptide identified by phage display; cited from earlier work
[3] = system: HCC-LM3 cells; test: Confocal fluorescence microscopy of probe binding to HCC-LM3 cells; assay type: cell-based, human; details: 6 nM probe, 2 h incubation, Fig. 1B
Summary of the method: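 HCC-LM3 cells were grown on glass coverslips for 24 h, then incubated with 6 nM Cy7-labelled probe for 2 h and washed three times in PBS. They were fixed in 4% paraformaldehyde, permeabilised with 0.2% Triton X-100 and blocked with 5% BSA. Staining used rabbit anti-integrin α6 (1:250, overnight, 4°C), then fluorescein goat anti-rabbit (1:1,000, 1 h, 37°C), with DAPI for nuclei. Imaged by confocal microscopy.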

[4] = system: H22 cells; test: CCK-8 in vitro cytotoxicity assay; assay type: cell-based, mouse; details: 0 to 500 nM, 48 h or 72 h, Supplementary Fig. 3
Summary of the method: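 H22 mouse hepatoma cells grown in DMEM with 10% FBS and 1% pen/strep at 37°C, 5% CO2. Cells were seeded at 3×10^3 per well and left 24 h, then exposed to the Cy7-labelled peptide probe at 0–500 nM for 48 h or 72 h. CCK-8 reagent was then added for 2 h, and absorbance was read at 450 nm.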

[5] = system: subcutaneous HCC-LM3 tumor; test: NIRF imaging and ex vivo biodistribution, subcutaneous HCC-LM3 tumor model; assay type: in vivo; details: mice, i.v., statement of the discussion
[6] = system: orthotopic HCC-LM3 tumors; test: NIRF imaging, orthotopic HCC-LM3 tumor model; assay type: in vivo, mice; details: post-injection; sustained until 24 h
[7] = system: orthotopic HCC-H22 tumors; test: NIRF imaging and biodistribution, orthotopic HCC-H22 tumor model; assay type: in vivo, mice; details: orthotopic HCC-H22, tumor and major organs 48 h after injection, Fig. 3
Summary of the method: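 Nude mice carried orthotopic luciferase-tagged H22 liver lesions and received Cy7-labelled probe or Cy7-control peptide i.v. by tail vein. NIRF imaging used 740 nm excitation and a 780 nm filter. Mice were killed 48 h post-injection, and tumor, heart, liver, spleen, kidney, lung and brain were imaged ex vivo. Organ fluorescence intensity was quantified.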

[8] = system: subcutaneous HCC-LM3 tumors; test: Photoacoustic imaging, subcutaneous HCC-LM3 tumors; assay type: in vivo, mice; details: after i.v. injection, 0 to 48 h
[9] = system: major organs; test: In vivo toxicity by H&E staining of major organs; details: imaging dose; heart, spleen, lung, kidney, brain of H22 tumor-bearing nude mice vs control group, Supplementary Fig. 9

**Q.** With “CRWYDENAC (disulfide 1-9 (inferred)) [Cy5-RWY]” as the sequence, how does the “Homing of probe to HCC lesions (NIRF)” value [1] read?
**A.** specifically homed to HCC lesions

**Q.** For “CRWYDENAC (disulfide 1-9 (inferred)) [RWY]”, which “Binding to integrin a6” value [2] is on record?
**A.** high specificity and affinity

**Q.** With “CRWYDENAC (disulfide 1-9 (inferred)) [Cy7-RWY]” as the sequence, how does the “Fluorescence signal in cells by confocal microscopy” value [3] read?
**A.** Strong red fluorescence signals

**Q.** And the “Cytotoxicity (cell viability, CCK-8)” value [4]?
**A.** no significant cytotoxicity

**Q.** What about the Renal clearance [5] of the same sequence?
**A.** fast renal clearance

**Q.** What about the “Time at which tumor fluorescence signal reached a steady level” value [6] of the same sequence?
**A.** 6 h

**Q.** And the “Ex vivo fluorescence signal in tumors” value [7]?
**A.** high level of the fluorescence signal

**Q.** What about the “Time at which NIRF and PA signals in the tumor peaked” value [8] of the same sequence?
**A.** 24 h

**Q.** And the “Time at which NIRF and PA signals started to accumulate in the tumor” value [8]?
**A.** 2 h

**Q.** What about the “Cell and tissue damage in major organs (H&E)” value [9] of the same sequence?
**A.** did not find significant cell and tissue damage

**Q.** Which “Fluorescence signal in cells by confocal microscopy” value [3] does the source give for “CGGGGGGGC (cysteine pairing not given here) [Cy7-control, reference compound]” here?
**A.** no fluorescence response
